According to PMC4539245 (Nature chemical biology, 2013):

Columns and labels:
Kv1.5 mutant channels = experiment: TEVC in Xenopus oocytes, Kv1.5 scanning mutants; assay type: cell-based, human
Kv1.5 channels = Kv1.5 channels (Homo sapiens, UniProt P22460); assay type: cell-based
Kv1.5 = conditions: read-out: IC50 for block of Kv1.5; cited from earlier work
Kv2.1 = molecular target: T1, Kv2.1 (Homo sapiens, UniProt Q14721); experiment: TEVC in Xenopus oocytes, Kv2.1 wild type; assay type: cell-based; conditions: read-out: IC50 for Kv2.1
T1 sequence (Q14721 1-858): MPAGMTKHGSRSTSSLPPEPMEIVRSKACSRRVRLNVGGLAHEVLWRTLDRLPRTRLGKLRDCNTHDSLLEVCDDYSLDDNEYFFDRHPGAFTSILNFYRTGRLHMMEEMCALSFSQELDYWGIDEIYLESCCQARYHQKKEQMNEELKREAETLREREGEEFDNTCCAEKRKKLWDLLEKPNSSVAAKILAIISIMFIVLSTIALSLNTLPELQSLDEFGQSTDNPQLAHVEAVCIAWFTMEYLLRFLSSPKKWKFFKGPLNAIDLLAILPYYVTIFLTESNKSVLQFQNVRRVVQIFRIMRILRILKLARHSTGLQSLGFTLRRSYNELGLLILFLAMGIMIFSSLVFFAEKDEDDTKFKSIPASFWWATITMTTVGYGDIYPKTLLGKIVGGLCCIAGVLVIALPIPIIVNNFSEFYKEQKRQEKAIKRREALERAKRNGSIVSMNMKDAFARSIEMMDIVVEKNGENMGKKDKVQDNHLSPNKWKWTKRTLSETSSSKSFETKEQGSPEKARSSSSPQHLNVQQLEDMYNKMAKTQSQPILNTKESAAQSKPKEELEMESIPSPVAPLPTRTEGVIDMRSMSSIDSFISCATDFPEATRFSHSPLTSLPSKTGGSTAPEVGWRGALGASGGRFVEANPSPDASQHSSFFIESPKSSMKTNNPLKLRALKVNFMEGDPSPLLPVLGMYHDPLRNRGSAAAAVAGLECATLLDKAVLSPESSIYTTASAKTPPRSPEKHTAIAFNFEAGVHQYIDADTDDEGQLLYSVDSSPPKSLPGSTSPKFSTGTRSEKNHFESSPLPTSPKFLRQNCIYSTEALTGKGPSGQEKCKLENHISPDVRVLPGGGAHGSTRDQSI
Summary of the method: (§1)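 Stage IV–V X. laevis oocytes cultured at 18 °C for 1–13 d in HEPES-buffered saline, pH 7.4, with gentamycine and pyruvate. Two-electrode voltage clamp in modified ND96 (4 mM KCl, pH 7.5). Currents were evoked by 2-s pulses to +40 mV every 10 s from −80 mV. Compound was taken from a 10 mM DMSO stock.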

Kv1.3 = conditions: read-out: IC50 for block of Kv1.3; cited from earlier work
Kv2.1 SP+CC mutant = experiment: TEVC in Xenopus oocytes, Kv2.1 SP+CC six-fold mutant; assay type: cell-based
Summary of the method: as §1

Kv3.1 = conditions: cited from earlier work
Kv1.5 A503L mutant = experiment: TEVC in Xenopus oocytes, Kv1.5 A503L mutant; assay type: cell-based, human; conditions: versus wild-type Kv1.5
[1] = tested on: Kv1.1, Kv1.2, Kv1.5 and Kv1.6 versus Kv2.1, Kv3.1 and Kv4.3; experiment: TEVC in Xenopus oocytes, block of different Kv channels; assay type: cell-based; conditions: 500 nM Psora-4, +40 mV
Summary of the method: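 Channels expressed in Xenopus oocytes and recorded by two-electrode voltage clamp in modified ND96 (96 mM NaCl, 4 mM KCl, 5 mM HEPES, pH 7.5). Cells were held at −80 mV and stepped to +40 mV for 2 s every 10 s. Test compound was applied at 500 nM from a 10 mM DMSO stock, and block was analysed at +40 mV.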

Kv1.5 channels, sequence (P22460 whole entry): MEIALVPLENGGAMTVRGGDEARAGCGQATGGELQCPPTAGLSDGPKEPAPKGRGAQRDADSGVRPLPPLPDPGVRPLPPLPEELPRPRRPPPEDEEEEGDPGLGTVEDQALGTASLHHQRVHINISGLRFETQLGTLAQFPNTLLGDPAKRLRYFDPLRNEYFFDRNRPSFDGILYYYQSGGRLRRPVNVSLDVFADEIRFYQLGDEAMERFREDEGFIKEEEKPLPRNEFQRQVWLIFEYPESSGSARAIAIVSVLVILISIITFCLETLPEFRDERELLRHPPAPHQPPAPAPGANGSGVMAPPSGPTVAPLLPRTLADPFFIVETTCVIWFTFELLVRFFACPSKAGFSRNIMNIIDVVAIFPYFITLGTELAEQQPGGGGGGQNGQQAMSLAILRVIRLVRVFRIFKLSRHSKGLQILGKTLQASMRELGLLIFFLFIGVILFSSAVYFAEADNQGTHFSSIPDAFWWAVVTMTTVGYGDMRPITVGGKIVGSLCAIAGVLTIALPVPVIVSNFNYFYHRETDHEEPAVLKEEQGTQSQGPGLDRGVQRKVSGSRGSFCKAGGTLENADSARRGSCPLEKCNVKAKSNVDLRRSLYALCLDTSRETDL

Q: With `CCCCN1CCCCC1C(=O)Nc1c(C)cccc1C` (centres unmarked) [bupivacaine] as the compound, how does the “inhibition of S4 and S4-S5 linker mutants” value (Kv1.5 mutant channels; control pore blocker, side-pocket mutants) read?
A: None of the mutations in the S4 segment or the S4–S5 linker reduced bupivacaine inhibition

Q: With `CC[N+](CC)(CC)CC` [TEA, tetraethyl-ammonium] as the compound, how does the “effect on inhibition by 100 nM Psora-4” value (Kv1.5 channels) read?
A: prevented the otherwise complete inhibition

Q: And the “effect on kinetics of Psora-4 block” value (Kv1.5 channels)?
A: slowed the kinetics of block

Q: Which “competition with Psora-4 in the central cavity” value (Kv1.5 channels; TPA pre-applied, same conditions as TEA) does the source give for `CCCCC[N+](CCCCC)(CCCCC)CCCCC` [TPA, tetrapentyl-ammonium] here?
A: no apparent competition

Q: Which IC50 (Kv1.5) does the source give for `O=c1ccc2c(OCCCCc3ccccc3)c3ccoc3cc2o1` [Psora-4] here?
A: […]

Q: And the IC50 (Kv2.1)?
A: ~3.9 µM

Q: And the IC50 (Kv2.1 SP+CC mutant; read-out: IC50 for Kv2.1 SP+CC, six-fold mutant)?
A: 580 nM

Q: And the “block of other K+ channels including Kv3.1” value (Kv3.1)?
A: micromolar range

Q: And the “increase of IC50 for A503L mutant” value (Kv1.5 A503L mutant)?
A: ~100 fold

Q: And the “increase of IC50 by S4, S4-S5 linker and S5 mutations” value (Kv1.5 mutant channels; side-pocket hits versus wild-type Kv1.5)?
A: up to 276 fold

Q: What about the “sensitivity of Kv1 subfamily members versus Kv2.1, Kv3.1 and Kv4.3” value [1] of the same compound?
A: much more sensitive
